The text below walks through data of ChEMBL document CHEMBL2203161 (Bioorg Med Chem, 2012).

The target of data set [1] is T1, Probable linoleate 9S-lipoxygenase 5 (Solanum tuberosum) (UniProt Q43191).
T1 sequence (whole entry): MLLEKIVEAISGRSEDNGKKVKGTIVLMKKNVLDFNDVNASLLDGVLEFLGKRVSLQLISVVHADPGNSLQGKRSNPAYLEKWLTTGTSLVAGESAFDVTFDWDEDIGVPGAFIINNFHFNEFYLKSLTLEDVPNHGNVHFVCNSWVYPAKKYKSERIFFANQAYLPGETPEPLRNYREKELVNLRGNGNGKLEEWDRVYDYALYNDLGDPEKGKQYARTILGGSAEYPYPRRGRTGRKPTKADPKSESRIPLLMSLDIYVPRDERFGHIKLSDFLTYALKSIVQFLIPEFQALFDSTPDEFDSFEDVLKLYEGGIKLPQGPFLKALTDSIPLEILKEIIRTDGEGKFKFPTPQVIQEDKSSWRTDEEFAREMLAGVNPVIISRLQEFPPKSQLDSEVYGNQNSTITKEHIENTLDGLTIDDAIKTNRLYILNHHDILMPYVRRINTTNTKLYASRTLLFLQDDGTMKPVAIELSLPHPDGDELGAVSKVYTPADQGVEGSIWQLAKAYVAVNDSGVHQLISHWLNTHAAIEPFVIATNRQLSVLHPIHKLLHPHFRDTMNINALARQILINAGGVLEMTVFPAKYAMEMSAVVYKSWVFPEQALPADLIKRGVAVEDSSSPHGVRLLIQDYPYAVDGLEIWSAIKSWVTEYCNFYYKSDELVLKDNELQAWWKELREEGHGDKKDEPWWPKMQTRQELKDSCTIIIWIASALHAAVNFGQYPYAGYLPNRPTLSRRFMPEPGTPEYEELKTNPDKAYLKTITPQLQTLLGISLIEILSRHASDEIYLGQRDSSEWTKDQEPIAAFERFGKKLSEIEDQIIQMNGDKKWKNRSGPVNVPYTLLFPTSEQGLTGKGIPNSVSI
To be noted: 50 uM.

Data set [2] addresses T1, Probable linoleate 9S-lipoxygenase 5 (Solanum tuberosum). To be noted: 6 uM.
Data set [3] can be described thus: Critical micelles concentration of the compound in 0.2 M borate buffer at pH 9. Type of data set: physicochemical. In short, it runs like this:
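Surface tension plotted against log concentration in 0.2 M borate buffer pH 9.0 at 19 °C (SLO-1 assay conditions). CMC read from the plot.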

The target of data set [4] is T2, Seed linoleate 13S-lipoxygenase-1 (Glycine max, UniProt P08170).
T2 sequence (P08170 whole entry): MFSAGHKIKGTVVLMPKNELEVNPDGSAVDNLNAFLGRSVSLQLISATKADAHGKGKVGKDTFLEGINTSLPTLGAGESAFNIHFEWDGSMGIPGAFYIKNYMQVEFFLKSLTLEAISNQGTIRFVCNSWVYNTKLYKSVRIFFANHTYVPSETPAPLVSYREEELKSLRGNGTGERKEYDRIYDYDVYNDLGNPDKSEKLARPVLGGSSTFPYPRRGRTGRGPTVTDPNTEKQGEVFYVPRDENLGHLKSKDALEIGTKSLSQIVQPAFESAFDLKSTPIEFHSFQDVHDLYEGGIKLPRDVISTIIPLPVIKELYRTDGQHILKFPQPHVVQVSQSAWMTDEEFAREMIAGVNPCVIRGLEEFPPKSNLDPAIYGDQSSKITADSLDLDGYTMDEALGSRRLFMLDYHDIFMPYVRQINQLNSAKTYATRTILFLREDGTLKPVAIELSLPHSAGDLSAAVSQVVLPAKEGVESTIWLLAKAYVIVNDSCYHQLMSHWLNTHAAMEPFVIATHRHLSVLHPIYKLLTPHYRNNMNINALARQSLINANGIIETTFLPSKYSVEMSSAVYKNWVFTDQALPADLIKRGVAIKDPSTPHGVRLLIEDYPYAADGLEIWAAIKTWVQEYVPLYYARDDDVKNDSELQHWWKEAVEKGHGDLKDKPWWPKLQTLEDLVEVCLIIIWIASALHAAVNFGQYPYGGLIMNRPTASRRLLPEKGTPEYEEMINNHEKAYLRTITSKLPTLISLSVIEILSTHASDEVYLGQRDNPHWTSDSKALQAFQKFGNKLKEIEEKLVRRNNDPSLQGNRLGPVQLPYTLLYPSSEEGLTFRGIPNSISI
The data set is described as follows: Inhibition of soybean lipoxygenase-1 assessed as formation of 13-HPOD from linoleic acid preincubated for 10 mins measured by real-time spectrophotometric analysis.

For data set [5], the target named is T1, Probable linoleate 9S-lipoxygenase 5 (Solanum tuberosum). The data set is described as follows: Inhibition of potato 5-lipoxygenase assessed as residual activity preincubated for 10 mins measured by real-time spectrophotometric analysis. The gist of the method: (§1)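 Single-concentration screen against soybean LOX-1 and potato 5-LOX. Enzyme preincubated 10 min with 50 µM compound. Formation of conjugated diene 13-HPOD from linoleic acid followed spectrophotometrically in real time. Residual activity given as percent of blank without inhibitor. Average of three independent experiments with standard deviations.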

In data set [6] the target is T2, Seed linoleate 13S-lipoxygenase-1. The data set is described as follows: Inhibition of soybean lipoxygenase-1 assessed as inhibition constant for enzyme-substrate-inhibitor complex by Lineweaver-Burk plot. The gist of the method:
(§2)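 SLO-1 conversion of linoleic acid monitored spectrophotometrically in 0.2 M borate buffer pH 9.0 with no inhibitor or after preincubation with 6 or 11 µM inhibitor. Vmax and Km (apparent) taken from Lineweaver–Burk intercepts. Ki (free enzyme) and K'i (substrate-bound enzyme) calculated with a mixed-inhibition model. n=3, ±S.D.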

Data set [7] shares this target. The experiment in a line: Inhibition of soybean lipoxygenase-1 assessed as inhibition constant for enzyme-inhibitor complex by Lineweaver-Burk plot. In short, it runs like this:
as §2

Data set [8] has as its target T3, Seed linoleate 13S-lipoxygenase-1 (Glycine max) (UniProt P08170).
T3 sequence (whole entry): T2 sequence (P08170 whole entry)
The data set is described as follows: Inhibition of soybean lipoxygenase-1 assessed as formation of 13-HPOD from linoleic acid preincubated for 10 mins measured by real-time spectrophotometric analysis.

Data set [9] addresses T1, Probable linoleate 9S-lipoxygenase 5 (Solanum tuberosum). The data set is described as follows: Activation of potato 5-lipoxygenase assessed as increase in residual activity preincubated for 10 mins measured by real-time spectrophotometric analysis by Lineweaver-Burk plot. In short, it runs like this:
(§3)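 Potato 5-LOX kinetics: enzyme preincubated without activator or with activator at 12.5, 25 and 50 µM. Conjugated diene formation from linoleic acid followed spectrophotometrically in real time, in 0.1 M phosphate buffer pH 6.3. Lineweaver–Burk plots drawn. K_A, α and β derived from re-plots of 1/Δslope and 1/Δintercept using the non-essential activation equation. n=3, ±S.D.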

Data set [10] is described as follows: Critical micelles concentration of the compound in 0.1 M phosphate buffer at pH 6.3. It counts as physicochemical. The gist of the method:
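Surface tension measured against log concentration in 0.1 M phosphate buffer pH 6.3 at 25 °C (potato 5-LOX assay conditions). CMC read from the plot.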

Data set [11] deals with T1, Probable linoleate 9S-lipoxygenase 5 (Solanum tuberosum). The data set is described as follows: Activation of potato 5-lipoxygenase assessed as residual activity at 50 uM preincubated for 10 mins measured by real-time spectrophotometric analysis relative to untreated control. In short, it runs like this:
as §1

Data set [12] shares this target. The experiment in a line: Activation of potato 5-lipoxygenase assessed as increase in residual activity preincubated for 10 mins measured by real-time spectrophotometric analysis. The gist of the method: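 Potato 5-LOX in 0.1 M phosphate buffer pH 6.3, preincubated with a range of activator concentrations or without compound (control). Formation of […] from linoleic acid monitored spectrophotometrically in real time. Activity expressed against control. Mean of three independent experiments ±S.D.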

For data set [13] the target is unchanged. The data set is described as follows: Activation of potato 5-lipoxygenase assessed as binding constant for substrate bound enzyme preincubated for 10 mins measured by real-time spectrophotometric analysis by Lineweaver-Burk plot. The gist of the method: as §3
The target is the same in data set [14]. The data set is described as follows: Activation of potato 5-lipoxygenase assessed as increase in enzyme catalytic rate preincubated for 10 mins measured by real-time spectrophotometric analysis relative to untreated control. The gist of the method: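 Non-essential activation analysis of potato 5-LOX in 0.1 M phosphate buffer pH 6.3. Linoleic acid conversion read spectrophotometrically after preincubation with 0, 12.5, 25 or 50 µM activator. β, the change in catalytic constant, is taken from the re-plot of 1/Δintercept from Lineweaver–Burk plots. Three independent experiments.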

Activity calls are given as the source filed them. The calls are words filed in the database; no cut-off is given here.

Broadly, the inhibition is how much of the control response was suppressed. Turning to `CCCCCCCCCCCCCCCc1cccc(O)c1C(=O)O` [ANACARDIC ACID], the inhibition amounted to 50% in data set [1] and 30% in data set [2]. The CMC in data set [3] was 390 µM.
What is called IC50 is the concentration at which inhibition is half-maximal. By Ki is commonly meant the equilibrium dissociation constant of an inhibitor or competing ligand from its target. Turning to `CCCCCCCc1ccc(CCc2cc(O)cc(O)c2C(=O)O)cc1`, in data set [4], the 50% inhibitory concentration (IC50) stood at 11.1 µM. Also, the inhibition entry in [5] is “inactive”. Further, the Ki in [6] is 15.7 µM; in data set [7] it was 9.8 µM. Besides, in data set [3], the CMC was 436 µM.
For `CCCCCCCCCCCCCCCc1cccc(O)c1C(=O)OC`, the inhibition entry in data set [8] is “inactive”.
As for `CCCCCCCCCCCCCCCc1cc(O)cc(O)c1C(=O)O`, the inhibition entry in data set [8] is “Active”. Also, the inhibition entry in [5] is “inactive”.
For `O=C(O)c1c(O)cccc1CCc1ccc2nc(-c3ccccc3)oc2c1`, in that order: “Active” and “inactive”.
Take `CCCCCCCCCCCCCCOc1cccc(O)c1C(=O)O`: in [4], the IC50 came out at 55.4 µM. Further, the Ka stood at 1.8 mM in data set [9] and 24 µM in data set [13]. The same molecule returned a CMC in data set [10] of 208 µM. Moreover, the result in data set [11] was Active. Moreover, the results for the fold change (FC) in data set [11] and in data set [14] were 3 and 1.4, respectively. For the same molecule, in data set [12], the Activity entry is “Dose-dependent effect”.
As to `O=C(O)c1c(O)cc(O)cc1CCc1ccc(Cc2nc3ccccc3o2)cc1`, the half-inhibitory concentration (IC50) in [4] was determined as 58.5 µM. Moreover, the inhibition result in [5] was “inactive”.
On to `CCCCCCCc1ccc(CCc2cccc(O)c2C(=O)O)cc1`, for which, in data set [11], the outcome was Active and the fold change (FC) amounted to 3.
